One may read the inhibition as the drop in the measured response relative to a control, in per cent. As a reminder, the MIC is the lowest concentration found to suppress growth.

Results on eleven compounds are retold here after ChEMBL document CHEMBL1156681, “Synthesis, anti-bacterial, anti-asthmatic and anti-diabetic activities of novel N-substituted-2-(4-phenylethynyl-phenyl)-1H-benzimidazoles and N-substituted 2[4-(4,4-dimethyl-thiochroman-6-yl-ethynyl)-phenyl)-1H-benzimidazoles” (2008).

In assay [1] the test system is Staphylococcus aureus. Kind of assay: Antibacterial activity against Staphylococcus aureus at 100 ug/ml after 48 hrs by tube dilution method. The format is functional, organism-based. In short, it runs like this:
(§1)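 Compounds dissolved in DMSO and tested by tube dilution at […]. Tubes were incubated at 37 °C for 48 h. Growth was scored against the DMSO control as poor, medium or confluent (no inhibition). MIC was taken from the dilution series. Cephalexin served as the reference antibacterial and DMSO as the solvent control.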

Assay [2] deals with T1, Tyrosine-protein phosphatase non-receptor type 1 (Homo sapiens) (UniProt P18031).
T1 sequence (whole entry): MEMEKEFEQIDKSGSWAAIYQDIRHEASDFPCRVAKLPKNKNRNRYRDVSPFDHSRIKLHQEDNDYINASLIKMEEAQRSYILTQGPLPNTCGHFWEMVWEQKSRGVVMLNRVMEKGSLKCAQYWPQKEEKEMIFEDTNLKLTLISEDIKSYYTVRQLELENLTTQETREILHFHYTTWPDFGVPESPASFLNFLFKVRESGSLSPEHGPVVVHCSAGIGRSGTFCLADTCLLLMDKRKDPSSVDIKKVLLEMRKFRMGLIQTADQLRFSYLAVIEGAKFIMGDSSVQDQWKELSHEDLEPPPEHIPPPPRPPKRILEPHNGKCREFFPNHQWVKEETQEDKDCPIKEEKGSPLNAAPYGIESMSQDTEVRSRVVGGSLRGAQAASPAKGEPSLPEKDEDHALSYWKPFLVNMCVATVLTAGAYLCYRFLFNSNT
Kind of assay: Inhibition of human recombinant PTP1B at 30 uM after 30 mins relative to control. In short, it runs like this: (§2)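 In-house human recombinant PTP-1B (~35 ng) was assayed with p-nitrophenyl phosphate in 25 mM Hepes, 3 mM DTT and 1 mM EDTA, pH 7.4, with DMSO at ≤1%. Absorbance at 405 nm was monitored continuously at 30 °C for 30 min, then NaOH was added and 405 nm read again. Activity was expressed as % of control, and % inhibition as 100 minus activity.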

Assay [3] has as its system Staphylococcus aureus. Kind of assay: Antibacterial activity against Staphylococcus aureus at 0.1 ug/ml after 48 hrs by tube dilution method. The format is functional, organism-based. In short, it runs like this:
as §1

Assay [4] has as its system Salmonella typhimurium. Briefly: Antibacterial activity against Salmonella Typhimurium after 48 hrs by tube dilution method. The format is functional, Salmonella enterica subsp. enterica serovar Typhimurium. As to conditions: Salmonella enterica. In short, it runs like this:
as §1

Assay [5] concerns Salmonella typhimurium. Briefly: Antibacterial activity against Salmonella Typhimurium at 500 ug/ml after 48 hrs by tube dilution method. In kind it is functional, organism-based. As to conditions: Salmonella enterica subsp. enterica serovar Typhimurium. In short, it runs like this: as §1
Assay [6] has as its system Staphylococcus aureus. Kind of assay: Antibacterial activity against Staphylococcus aureus at 500 ug/ml after 48 hrs by tube dilution method. In kind it is functional, organism-based. In short, it runs like this: as §1
Assay [7] concerns the target Dipeptidyl peptidase 4 (Homo sapiens) (UniProt P27487). Briefly: Inhibition of human recombinant DPP4 at 0.3 uM after 30 mins relative to control. In short, it runs like this: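 Recombinant human DPP-IV (10 ng) was run in 25 mM Tris pH 7.4, 140 mM NaCl, 10 mM KCl and 1% BSA with Gly-Pro-AMC substrate. Compounds in DMSO were added, and AMC release was followed kinetically at 30 °C for 30 min (ex 380 / em 460 nm). Percent inhibition was calculated against the solvent-only control.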

Assay [8] concerns Staphylococcus aureus. Kind of assay: Antibacterial activity against Staphylococcus aureus at 10 ug/ml after 48 hrs by tube dilution method. The format is functional, organism-based. In short, it runs like this: as §1
Assay [9] concerns Staphylococcus aureus. Briefly: Antibacterial activity against Staphylococcus aureus after 48 hrs by tube dilution method. The format is functional. In short, it runs like this: as §1
Assay [10] relates to Salmonella typhimurium. Kind of assay: Antibacterial activity against Salmonella Typhimurium at 0.1 ug/ml after 48 hrs by tube dilution method. In kind it is functional, organism-based. As to conditions: Salmonella enterica subsp. enterica serovar Typhimurium. In short, it runs like this:
as §1

The subject of assay [11] is Salmonella typhimurium. Briefly: Antibacterial activity against Salmonella Typhimurium at 10 ug/ml after 48 hrs by tube dilution method. The format is functional, organism-based. As to conditions: Salmonella enterica subsp. enterica serovar Typhimurium. In short, it runs like this: as §1
Assay [12] deals with Staphylococcus aureus. Kind of assay: Antibacterial activity against Staphylococcus aureus at 1 ug/ml after 48 hrs by tube dilution method. The format is functional, organism-based. In short, it runs like this: as §1
Assay [13] relates to Salmonella typhimurium. Kind of assay: Antibacterial activity against Salmonella Typhimurium at 1 ug/ml after 48 hrs by tube dilution method. In kind it is functional, organism-based. As to conditions: Salmonella enterica subsp. enterica serovar Typhimurium. In short, it runs like this: as §1
Assay [14] addresses T2, Phosphodiesterase 4 (Homo sapiens) (UniProt P27815+Q08499+Q07343+Q08493). Briefly: Inhibition of human PDE4 at 1 uM after 20 mins. In kind it is protein assay.
In assay [15] the test system is Salmonella typhimurium. Briefly: Antibacterial activity against Salmonella Typhimurium at 100 ug/ml after 48 hrs by tube dilution method. In kind it is functional, organism-based. As to conditions: Salmonella enterica subsp. enterica serovar Typhimurium. In short, it runs like this:
as §1

The target of assay [16] is T2, Phosphodiesterase 4 (Homo sapiens). As to conditions: 0.075 uM.
The test system of assay [17] is Salmonella typhimurium. Kind of assay: Antibacterial activity against Salmonella Typhimurium at 200 ug/ml after 48 hrs by tube dilution method. In kind it is functional, organism-based. As to conditions: Salmonella enterica subsp. enterica serovar Typhimurium. In short, it runs like this: as §1
Assay [18] concerns Staphylococcus aureus. Briefly: Antibacterial activity against Staphylococcus aureus at 200 ug/ml after 48 hrs by tube dilution method. The format is functional, organism-based. In short, it runs like this: as §1
Assay [19] addresses T1, Tyrosine-protein phosphatase non-receptor type 1 (Homo sapiens). Briefly: Inhibition of human recombinant PTP1B at 0.3 uM after 30 mins relative to control. In short, it runs like this: as §2

Converted amounts (≈) assume the structure as drawn. The source made the active and inactive calls. No cut-off for these calls is given here.

Dipeptidyl peptidase 4 (Homo sapiens), sequence (P27487 whole entry, looked up): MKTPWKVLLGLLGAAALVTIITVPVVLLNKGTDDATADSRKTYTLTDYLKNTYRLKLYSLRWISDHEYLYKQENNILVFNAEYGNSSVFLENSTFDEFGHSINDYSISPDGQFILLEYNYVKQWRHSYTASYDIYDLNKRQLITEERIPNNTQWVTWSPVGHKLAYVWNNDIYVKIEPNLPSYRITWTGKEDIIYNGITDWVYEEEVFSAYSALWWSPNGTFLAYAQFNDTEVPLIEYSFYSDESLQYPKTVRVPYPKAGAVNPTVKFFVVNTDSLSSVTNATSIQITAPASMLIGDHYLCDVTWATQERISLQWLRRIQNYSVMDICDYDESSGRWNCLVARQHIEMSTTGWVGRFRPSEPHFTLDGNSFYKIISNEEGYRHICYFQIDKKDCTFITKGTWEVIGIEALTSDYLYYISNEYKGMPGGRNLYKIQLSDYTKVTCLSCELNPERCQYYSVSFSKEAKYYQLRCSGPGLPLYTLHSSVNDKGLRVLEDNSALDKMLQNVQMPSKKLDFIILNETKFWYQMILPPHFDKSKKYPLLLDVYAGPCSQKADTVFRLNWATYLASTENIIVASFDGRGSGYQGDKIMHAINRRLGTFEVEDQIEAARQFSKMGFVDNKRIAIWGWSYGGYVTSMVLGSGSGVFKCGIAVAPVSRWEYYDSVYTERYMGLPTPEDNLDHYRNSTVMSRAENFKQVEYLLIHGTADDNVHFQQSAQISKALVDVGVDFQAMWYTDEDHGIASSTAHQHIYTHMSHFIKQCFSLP

Turning to `CCCCOC(=O)n1c(-c2ccc(C#Cc3ccccc3)cc2)nc2ccccc21`, the result with Staphylococcus aureus [1], with Staphylococcus aureus [3], with Staphylococcus aureus [8], with Salmonella typhimurium [10], in the assay on Salmonella typhimurium [11] and in the assay on Staphylococcus aureus [12] was inactive. The outcome in the assay with Salmonella typhimurium [13] and in the assay with Salmonella typhimurium [15] was inactive. The inhibition amounted to 5.84% in [2], 0% in assay [7] and 16.2% in [14]. For the same compound, the MIC in the assay with Salmonella typhimurium [4] and against Staphylococcus aureus [9] was 500 µg/mL (≈ 1270 µM) each time. Besides, the outcome in the assay with Salmonella typhimurium [5] and with Staphylococcus aureus [6] was Active.
As for `CCn1c(-c2ccc(C#Cc3ccccc3)cc2)nc2ccccc21`, the result with Staphylococcus aureus [1], in the assay on Staphylococcus aureus [3], in the assay on Staphylococcus aureus [8], in the assay on Salmonella typhimurium [10], in the assay on Salmonella typhimurium [11] and with Staphylococcus aureus [12] was inactive. Moreover, the result in the assay on Salmonella typhimurium [13] and with Salmonella typhimurium [15] was inactive. Also, the inhibition stood at 2.2% in assay [2], 0% in assay [7] and 13.5% in assay [14]. The minimal inhibitory concentration (MIC) in the assay on Salmonella typhimurium [4] and against Staphylococcus aureus [9] was 500 µg/mL (≈ 1550 µM) in each case. The result in the assay on Salmonella typhimurium [5] and in the assay with Staphylococcus aureus [6] was Active.
As to `COc1ccc([C@]2(C#N)CC[C@@H](C(=O)O)CC2)cc1OC1CCCC1`, the inhibition in assay [16] was found to be 45.3%.
Take `Cc1ccc(S(=O)(=O)n2c(-c3ccc(C#Cc4ccccc4)cc3)nc3ccccc32)cc1`: the figures for the inhibition in [2], in [7] and in [14] were 0%, 0% and 22.6%, respectively. Moreover, the result in the assay with Staphylococcus aureus [3], in the assay on Salmonella typhimurium [10], with Salmonella typhimurium [11], in the assay with Staphylococcus aureus [12] and in the assay on Salmonella typhimurium [13] was inactive. The MIC against Salmonella typhimurium [4] and with Staphylococcus aureus [9] was 200 µg/mL (≈ 446 µM) in each case. Further, the outcome with Salmonella typhimurium [17], in the assay with Salmonella typhimurium [5], in the assay on Staphylococcus aureus [6] and in the assay on Staphylococcus aureus [18] was Active.
Consider `CCn1c(-c2ccc(C#Cc3ccc4c(c3)C(C)(C)CCS4)cc2)nc2ccccc21`, for which the inhibition in assay [2] worked out at 0%; in assay [7], 0%; in [14] it was 15.8%. In addition, the outcome with Staphylococcus aureus [3], with Staphylococcus aureus [8], with Salmonella typhimurium [10], with Salmonella typhimurium [11], in the assay on Staphylococcus aureus [12] and in the assay with Salmonella typhimurium [13] was inactive. Further, the MIC with Salmonella typhimurium [4] and in the assay on Staphylococcus aureus [9] was 200 µg/mL (≈ 473 µM) each time. Besides, the outcome in the assay on Salmonella typhimurium [17], in the assay with Salmonella typhimurium [5], in the assay on Staphylococcus aureus [6] and in the assay with Staphylococcus aureus [18] was Active.
Consider `O=S(=O)(n1c(-c2ccc(C#Cc3ccccc3)cc2)nc2ccccc21)C(F)(F)F`, for which the result with Staphylococcus aureus [1], in the assay with Staphylococcus aureus [3], in the assay on Staphylococcus aureus [8], in the assay on Salmonella typhimurium [10], with Salmonella typhimurium [11] and in the assay with Staphylococcus aureus [12] was inactive. Further, the result in the assay with Salmonella typhimurium [13] was inactive. Also, the inhibition in [2] stood at 0%; in assay [7], 0%; in assay [14] it was 16.9%. Further, the minimal inhibitory concentration (MIC) in the assay on Salmonella typhimurium [4] and with Staphylococcus aureus [9] was 500 µg/mL (≈ 1170 µM) throughout. The result in the assay on Salmonella typhimurium [5] and with Staphylococcus aureus [6] was Active.
Take `C(#Cc1ccc(-c2nc3ccccc3[nH]2)cc1)c1ccccc1`: the results for the inhibition in assay [2], in assay [7] and in [14] were 1.64%, 0% and 3.4%, respectively. Further, the outcome in the assay with Staphylococcus aureus [3], in the assay with Staphylococcus aureus [8], in the assay with Salmonella typhimurium [10], with Salmonella typhimurium [11], with Staphylococcus aureus [12] and in the assay on Salmonella typhimurium [13] was inactive. The MIC with Salmonella typhimurium [4] and in the assay with Staphylococcus aureus [9] was 200 µg/mL (≈ 679 µM) throughout. Also, the outcome in the assay with Salmonella typhimurium [17], with Salmonella typhimurium [5], in the assay with Staphylococcus aureus [6] and in the assay with Staphylococcus aureus [18] was Active.
Consider `CC(C)COC(=O)n1c(-c2ccc(C#Cc3ccccc3)cc2)nc2ccccc21`, for which the result in the assay with Staphylococcus aureus [1], with Staphylococcus aureus [3], with Staphylococcus aureus [8], in the assay with Salmonella typhimurium [10], with Salmonella typhimurium [11] and in the assay on Staphylococcus aureus [12] was inactive. Moreover, the result in the assay on Salmonella typhimurium [13] and in the assay on Salmonella typhimurium [15] was inactive. In addition, the inhibition in [2] was 17.4%; in assay [7], 0%; in [14], 17.2%. The minimal inhibitory concentration (MIC) with Salmonella typhimurium [4] and in the assay with Staphylococcus aureus [9] was 500 µg/mL (≈ 1270 µM) in each case. In addition, the outcome with Salmonella typhimurium [5] and in the assay with Staphylococcus aureus [6] was Active.
For the compound `CC1=C(C(=O)O)N2C(=O)[C@@H](NC(=O)[C@H](N)c3ccccc3)[C@H]2SC1` [CEPHALEXIN ANHYDROUS], the outcome with Staphylococcus aureus [1], with Salmonella typhimurium [17], in the assay with Salmonella typhimurium [5], in the assay with Staphylococcus aureus [6], in the assay with Staphylococcus aureus [8] and in the assay with Staphylococcus aureus [18] was Active. The result in the assay on Staphylococcus aureus [3], with Salmonella typhimurium [10], with Staphylococcus aureus [12] and in the assay on Salmonella typhimurium [13] was inactive. The figures for the MIC in the assay on Salmonella typhimurium [4] and in the assay with Staphylococcus aureus [9] were 200 µg/mL (≈ 576 µM) and 10 µg/mL (≈ 28.8 µM), respectively.
In the case of `Cn1c(-c2ccc(C#Cc3ccc4c(c3)C(C)(C)CCS4)cc2)nc2ccccc21`, the inhibition came to 0% in assay [2], 0% in [7] and 18.2% in [14]. In addition, the outcome with Staphylococcus aureus [3], in the assay on Salmonella typhimurium [10], with Staphylococcus aureus [12] and with Salmonella typhimurium [13] was inactive. The MIC with Salmonella typhimurium [4] and against Staphylococcus aureus [9] was 200 µg/mL (≈ 490 µM) in each case. The outcome in the assay on Salmonella typhimurium [17], in the assay with Salmonella typhimurium [5], in the assay with Staphylococcus aureus [6] and in the assay with Staphylococcus aureus [18] was Active.
Turning to `C=C(O)CN(c1ccccc1C(=O)O)C(CCC(=O)N[C@@H](CCSC)C(=O)O)CNC(=O)C(Cc1cccc(CC)c1)NC(C)=O` (stereo not given in full), the inhibition in [19] came to 49.1%.
